ChEMBL document CHEMBL1926642, “Relevance of the C-5 position to schweinfurthin induced cytotoxicity” (2011)

Experiments:
Format in all cases: functional
HL-60(TB) = assay: Growth inhibition of human HL-60(TB) cells after 48 hrs by sulforhodamine B assay; conditions: HL-60, 48 h
How it was run: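 Run in the NCI 60 cell-line screen as the full 5-dose assay that follows initial single-dose testing; GI50 is read from the dose series.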

K562 = assay: Growth inhibition of human K562 cells after 48 hrs by sulforhodamine B assay; conditions: K562, 48 h
RPMI-8226 = assay: Growth inhibition of human RPMI8226 cells after 48 hrs by sulforhodamine B assay; conditions: RPMI-8226, 48 h
NCI-H226 = assay: Growth inhibition of human NCI-H226 cells after 48 hrs by sulforhodamine B assay; conditions: NCI-H226, 48 h
NCI-H23 = assay: Growth inhibition of human NCI-H23 cells after 48 hrs by sulforhodamine B assay; conditions: NCI-H23, 48 h
NCI-H322M = assay: Growth inhibition of human NCI-H322M cells after 48 hrs by sulforhodamine B assay
A549 = assay: Growth inhibition of human A549 cells after 48 hrs by sulforhodamine B assay; conditions: A549, 48 h
NCI-H460 = assay: Growth inhibition of human NCI-H460 cells after 48 hrs by sulforhodamine B assay; conditions: NCI-H460, 48 h
HCT-15 = assay: Growth inhibition of human HCT15 cells after 48 hrs by sulforhodamine B assay; conditions: HCT-15, 48 h
KM12 = assay: Growth inhibition of human KM12 cells after 48 hrs by sulforhodamine B assay; conditions: KM12, 48 h
SW-620 = assay: Growth inhibition of human SW620 cells after 48 hrs by sulforhodamine B assay; conditions: SW-620, 48 h
SF-539 = assay: Growth inhibition of human SF539 cells after 48 hrs by sulforhodamine B assay; conditions: SF-539, 48 h
SNB-75 = assay: Growth inhibition of human SNB75 cells after 48 hrs by sulforhodamine B assay; conditions: SNB-75, 48 h
MDA-MB-435 = assay: Growth inhibition of human MDA-MB-435 cells after 48 hrs by sulforhodamine B assay; conditions: MDA-MB-435, 48 h
SK-MEL-2 = assay: Growth inhibition of human SK-MEL-2 cells after 48 hrs by sulforhodamine B assay; conditions: SK-MEL-2, 48 h
SK-MEL-28 = assay: Growth inhibition of human SK-MEL-28 cells after 48 hrs by sulforhodamine B assay; conditions: SK-MEL-28, 48 h
SK-MEL-5 = assay: Growth inhibition of human SK-MEL-5 cells after 48 hrs by sulforhodamine B assay; conditions: SK-MEL-5, 48 h
UACC-257 = assay: Growth inhibition of human UACC257 cells after 48 hrs by sulforhodamine B assay; conditions: UACC-257, 48 h
OVCAR-3 = assay: Growth inhibition of human OVCAR3 cells after 48 hrs by sulforhodamine B assay; conditions: OVCAR-3, 48 h
OVCAR-4 = assay: Growth inhibition of human OVCAR4 cells after 48 hrs by sulforhodamine B assay; conditions: OVCAR-4, 48 h
OVCAR-5 = assay: Growth inhibition of human OVCAR5 cells after 48 hrs by sulforhodamine B assay; conditions: OVCAR-5, 48 h
SK-OV-3 = assay: Growth inhibition of human SKOV3 cells after 48 hrs by sulforhodamine B assay; conditions: SK-OV-3, 48 h
786-0 = assay: Growth inhibition of human 786-0 cells after 48 hrs by sulforhodamine B assay; conditions: 786-0, 48 h
A498 = assay: Growth inhibition of human A498 cells after 48 hrs by sulforhodamine B assay; conditions: A498, 48 h
CAKI-1 = assay: Growth inhibition of human Caki1 cells after 48 hrs by sulforhodamine B assay; conditions: CAKI-1, 48 h
SN12C = assay: Growth inhibition of human SN12C cells after 48 hrs by sulforhodamine B assay
TK-10 = assay: Growth inhibition of human TK10 cells after 48 hrs by sulforhodamine B assay; conditions: TK-10, 48 h
PC-3 = assay: Growth inhibition of human PC3 cells after 48 hrs by sulforhodamine B assay; conditions: PC-3, 48 h
MDA-MB-231 = assay: Growth inhibition of human MDA-MB-231/ATCC cells after 48 hrs by sulforhodamine B assay; conditions: MDA-MB-231, 48 h
[1] = Growth inhibition of human Hs 578T cells after 48 hrs by sulforhodamine B assay
BT-549 = assay: Growth inhibition of human BT549 cells after 48 hrs by sulforhodamine B assay; conditions: BT-549, 48 h
T47D = assay: Growth inhibition of human T47D cells after 48 hrs by sulforhodamine B assay
[2] = read-out: pLC50 (the source's name) (converted)

In the case of COc1cc(/C=C/c2ccc3c(c2)C[C@@H]2C(C)(C)[C@H](O)CC[C@@]2(C)O3)cc(O)c1C/C=C(\C)CCC=C(C)C, the GI50 (HL-60(TB)) is reported as 13.8 µM, the CC50 (HL-60(TB); [2]) is reported as > 100 µM and the TGI (HL-60(TB); read-out: pTGI (converted)) is reported as 57.5 µM. The GI50 (K562) was 5.5 µM, the LC50 (K562) was > 100 µM and the TGI (K562; read-out: pTGI (converted)) was 33.9 µM. The GI50 (RPMI-8226) was 3.09 µM, the LC50 (RPMI-8226) was > 100 µM and the TGI (RPMI-8226; read-out: pTGI (converted)) was 14.5 µM. The GI50 (NCI-H226) was 22.9 µM, the LC50 (NCI-H226) was > 100 µM and the TGI (NCI-H226; read-out: pTGI (converted)) was 56.2 µM. It also gave a GI50 (NCI-H23) of 15.1 µM, an LC50 (NCI-H23) of 60.3 µM and a TGI (NCI-H23; read-out: pTGI (converted)) of 30.2 µM. For the same compound, the GI50 (NCI-H322M) was 26.3 µM, the LC50 (NCI-H322M) was > 100 µM and the TGI (NCI-H322M; read-out: pTGI (converted)) was 87.1 µM. For the same compound, the LC50 (A549) was > 100 µM, the GI50 (A549; read-out: GI50) was 13.2 µM and the GI50 (A549; read-out: pGI50 (converted)) was 13.2 µM. The TGI (A549; read-out: pTGI (converted)) was 39.8 µM, the GI50 (NCI-H460) was 7.41 µM and the LC50 (concentration killing 50% of cells) (NCI-H460) was 55 µM. The TGI (NCI-H460; read-out: pTGI (converted)) was 21.9 µM, the GI50 (HCT-15) was 6.31 µM and the LC50 (HCT-15) was 58.9 µM. For the same compound, the TGI (HCT-15; read-out: pTGI (converted)) was 20.9 µM, the GI50 (KM12) was 2630 nM and the LC50 (KM12) was 21.9 µM. It also gave a TGI (KM12; read-out: pTGI (converted)) of 6.46 µM, a GI50 (SW-620) of 11.7 µM and an LC50 (SW-620) of 53.7 µM. For the same compound, the TGI (SW-620; read-out: pTGI (converted)) was 25.1 µM, the GI50 (SF-539) was 4.17 µM and the LC50 (SF-539) was 57.5 µM. For the same compound, the TGI (SF-539; read-out: pTGI (converted)) was 17.4 µM, the GI50 (SNB-75) was 5.37 µM and the LC50 (SNB-75) was > 100 µM. For the same compound, the TGI (SNB-75; read-out: pTGI (converted)) was 42.7 µM, the GI50 (MDA-MB-435) was 17.4 µM and the LC50 (MDA-MB-435) was 81.3 µM. For the same compound, the TGI (MDA-MB-435; read-out: pTGI (converted)) was 38 µM, the GI50 (SK-MEL-2) was 15.8 µM and the LC50 (SK-MEL-2) was 81.3 µM. For the same compound, the TGI (SK-MEL-2; read-out: pTGI (converted)) was 35.5 µM, the GI50 (SK-MEL-28) was 16.2 µM and the CC50 (SK-MEL-28; [2]) was 69.2 µM. It also gave a TGI (SK-MEL-28; read-out: pTGI (converted)) of 33.1 µM, a GI50 (SK-MEL-5) of 8.71 µM and an LC50 (SK-MEL-5) of 49 µM. The TGI (SK-MEL-5; read-out: pTGI (converted)) was 21.4 µM, the GI50 (UACC-257) was 22.9 µM and the LC50 (UACC-257) was > 100 µM. The TGI (UACC-257; read-out: pTGI (converted)) was 55 µM, the GI50 (OVCAR-3) was 17.4 µM and the LC50 (OVCAR-3) was 66.1 µM. The TGI (OVCAR-3; read-out: pTGI (converted)) was 33.9 µM, the GI50 (OVCAR-4) was 20.9 µM and the LC50 (OVCAR-4) was > 100 µM. For the same compound, the TGI (OVCAR-4; read-out: pTGI (converted)) was 83.2 µM, the GI50 (OVCAR-5) was 27.5 µM and the LC50 (OVCAR-5) was > 100 µM. For the same compound, the TGI (OVCAR-5; read-out: pTGI (converted)) was 79.4 µM, the GI50 (SK-OV-3) was 22.9 µM and the LC50 (SK-OV-3) was > 100 µM. For the same compound, the TGI (SK-OV-3; read-out: pTGI (converted)) was > 100 µM, the GI50 (786-0) was 2950 nM and the CC50 (786-0; [2]) was 42.7 µM. The TGI (786-0; read-out: pTGI (converted)) was 12 µM, the GI50 (A498) was 46.8 µM and the LC50 (A498) was > 100 µM. For the same compound, the TGI (A498; read-out: pTGI (converted)) was > 100 µM, the GI50 (CAKI-1) was 5.37 µM and the LC50 (CAKI-1) was 67.6 µM. For the same compound, the TGI (CAKI-1; read-out: pTGI (converted)) was 20 µM, the GI50 (SN12C) was 18.2 µM and the LC50 (SN12C) was 70.8 µM. The TGI (SN12C; read-out: pTGI (converted)) was 36.3 µM, the GI50 (TK-10) was 29.5 µM and the LC50 (TK-10) was > 100 µM. The TGI (TK-10; read-out: pTGI (converted)) was 79.4 µM, the GI50 (PC-3) was 8.51 µM and the CC50 (PC-3; [2]) was > 100 µM. The TGI (PC-3; read-out: pTGI (converted)) was 56.2 µM, the GI50 (MDA-MB-231) was 10 µM and the CC50 (MDA-MB-231; [2]) was 95.5 µM. The TGI (MDA-MB-231; read-out: pTGI (converted)) was 30.9 µM, the GI50 [1] was 8.71 µM and the CC50 [1, 2] was > 100 µM. It also gave a TGI ([1]; read-out: pTGI (converted)) of 93.3 µM, a GI50 (BT-549) of 5.01 µM and an LC50 (BT-549) of 49 µM. The TGI (BT-549; read-out: pTGI (converted)) was 17.8 µM, the GI50 (T47D) was 20.9 µM and the LC50 (T47D) was > 100 µM. The TGI (T47D; read-out: pTGI (converted)) was 58.9 µM.
